The source made the active and inactive calls. The rule behind the calls is not given here.
Experiments:
[1] = tested on: Woodchuck hepatitis virus; experiment: Antiviral activity against Woodchuck hepatitis virus infected in woodchuck assessed as reduction of viral DNA replicative intermediate level per ug of total cell DNA at 15 mg/kg, po qd measured on 12th week on 48 weeks study (reference value: 1495 +/- 890 pg); assay type: functional
Outline: (§1)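 Chronic WHV-carrier woodchucks, 5 per group, 15 mg/kg/day oral once daily for 48 weeks in liquid diet. Needle liver biopsies were snap-frozen in liquid nitrogen and stored at −70°C. Hepatic WHV DNA replicative intermediates were quantified by Southern blot (pg/μg total cell DNA) and WHV RNA by Northern blot; group means ± SD were compared with pretreatment and placebo.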

[2] = tested on: Woodchuck hepatitis virus; experiment: Antiviral activity against Woodchuck hepatitis virus infected in woodchuck assessed as reduction of viral DNA replicative intermediate level per ug of total cell DNA at 15 mg/kg, po qd for 48 weeks measured on 60th week (reference value: 979 pg); assay type: functional; outline: as §1
[3] = tested on: Woodchuck hepatitis virus; experiment: Antiviral activity against Woodchuck hepatitis virus infected in woodchuck assessed as reduction of viral RNA level per ug of total cell DNA at 15 mg/kg, po qd for 48 weeks measured on 60th week (reference value: 27 pg); assay type: functional; outline: as §1
[4] = tested on: Woodchuck hepatitis virus; experiment: Antiviral activity against Woodchuck hepatitis virus infected in woodchuck assessed as reduction of viral antigen positive hepatocytes at 15 mg/kg, po qd measured on 36th week on 48 weeks study (reference value: 41 +/- 25 %); assay type: functional, Hepatocyte; set-up: scale not given: the % may be the effect or the level left
Outline: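 Chronic WHV-carrier woodchucks, 5 per group, 15 mg/kg/day oral once daily for 48 weeks in liquid diet. Liver biopsies were taken at pretreatment, weeks 12, 36, 48 and week 60. Percentage of hepatocytes positive for WHcAg was given as group mean ± SD and compared with pretreatment and placebo.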

[5] = tested on: Woodchuck hepatitis virus; experiment: Antiviral activity against Woodchuck hepatitis virus infected in woodchuck assessed as absent of lesion in portal hepatitis at 15 mg/kg, po qd for 48 weeks measured on 60th week; assay type: functional, organism-based; set-up: dose 15 mg/kg
Outline: (§2)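 Chronic WHV-carrier adult woodchucks (inoculated at 3 days of age), 5 per group, dosed orally once daily for 48 weeks by dose syringe, drug in saline suspended in semisynthetic liquid diet; placebo is diet alone. Ultrasound-guided needle liver biopsies under ketamine/xylazine, formalin-fixed, H&E stained; portal and lobular hepatitis graded 0 (absent) to 4 (most severe).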

[6] = tested on: Woodchuck hepatitis virus; experiment: Antiviral activity against Woodchuck hepatitis virus infected in woodchuck assessed as absent of lesion in lobular hepatitis at 15 mg/kg, po qd measured on 36th week on 48 weeks study; assay type: functional, organism-based; set-up: dose 15 mg/kg; outline: as §2
[7] = tested on: Woodchuck hepatitis virus; experiment: Antiviral activity against Woodchuck hepatitis virus infected in woodchuck assessed as absent of lobular in portal hepatitis at 15 mg/kg, po qd for 48 weeks; assay type: functional, organism-based; set-up: dose 15 mg/kg
Outline: (§3)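 Adult chronic WHV-carrier woodchucks (neonatally inoculated), 5 per group, given drug once daily by dose syringe in semisynthetic liquid diet, for 48 weeks; placebo got diet alone. Ultrasound-guided needle liver biopsies under ketamine/xylazine anesthesia at pretreatment, weeks 12, 36, 48 and 12 weeks post-withdrawal. Biopsies were formalin-fixed, paraffin-embedded and H&E stained. Portal and lobular hepatitis were graded 0 (absent) to 4 (most severe).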

[8] = tested on: Woodchuck hepatitis virus; experiment: Antiviral activity against Woodchuck hepatitis virus infected in woodchuck assessed as absent of lesion in lobular hepatitis at 15 mg/kg, po qd for 48 weeks measured on 60th week; assay type: functional, organism-based; set-up: dose 15 mg/kg; outline: as §3
Marmota monax [9] = experiment: Toxicity in Woodchuck hepatitis virus infected woodchuck assessed as change in body weight at 15 mg/kg, po qd for 48 weeks measured up to 60 weeks; assay type: organism-based; set-up: dose 15 mg/kg, route oral; conditions: in vivo
Outline: (§4)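 Chronic WHV-carrier woodchucks, 5 per group, were dosed orally once daily in liquid diet for 48 weeks, with a placebo diet-only group. Body weights were monitored. Complete blood counts were taken 2 weeks pretreatment, at weeks 12, 36 and 48 of treatment, and 12 weeks after withdrawal. Values were compared with placebo controls.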

Marmota monax [10] = experiment: Toxicity in Woodchuck hepatitis virus infected woodchuck assessed as effect on hematological parameters at 15 mg/kg, po qd for 48 weeks measured up to 60 weeks; assay type: organism-based; set-up: dose 15 mg/kg, route oral; conditions: in vivo; outline: as §4
Marmota monax [11] = experiment: Toxicity in Woodchuck hepatitis virus infected woodchuck assessed as increase of liver sorbitol dehydrogenase activity at 15 mg/kg, po qd measured on 4 to 24 weeks on 48 week study; assay type: organism-based; set-up: dose 15 mg/kg, route oral; conditions: in vivo
Outline: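 Woodchucks chronically infected with WHV, 5 per group, received oral drug once daily in liquid diet for 48 weeks; placebo got diet only. Serum chemistry (GGT, ALP, ALT, AST, SDH, among others) was run 2 weeks pretreatment, at week 0, every other week to week 12, then monthly to week 48. Sampling continued at 2, 4, 6, 8 and 12 weeks post-treatment.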

[12] = tested on: Woodchuck hepatitis virus; experiment: Antiviral activity against Woodchuck hepatitis virus infected in woodchuck assessed as absent of lesion in portal hepatitis at 15 mg/kg, po qd measured on 36th week on 48 weeks study; assay type: functional, organism-based; set-up: dose 15 mg/kg; outline: as §2

Row | SMILES | Activity [1] | Activity [2] | Activity [3] | Activity [4] | Activity [5] | Activity [6] | Activity [7] | Activity [8] | Activity (Marmota monax [9]) | Activity (Marmota monax [10]) | Activity (Marmota monax [11]) | Activity [12]
1 | CC(C)(C)C(=O)OCOP(=O)(COCCn1cnc2c(N)ncnc21)OCOC(=O)C(C)(C)C [ADEFOVIR DIPIVOXIL] | 330 pg | 1147 pg | 46 pg | 45% | Active | Active | Active | Active | Non-toxic | Non-toxic | Toxic | –
2 | CC(C)OC(=O)OCOP(=O)(CO[C@H](C)Cn1cnc2c(N)ncnc21)OCOC(=O)OC(C)C.O=C(O)/C=C/C(=O)O [TENOFOVIR DISOPROXIL FUMARATE] | 870 pg | 1374 pg | 34 pg | 20% | Active | Active | – | – | Non-toxic | Non-toxic | Toxic | Active

— ChEMBL document CHEMBL1687712, “Antiviral effects of lamivudine, emtricitabine, adefovir dipivoxil, and tenofovir disoproxil fumarate administered orally alone and in combination to woodchucks with chronic woodchuck hepatitis virus infection” (Antimicrob Agents Chemother, 2008)
